One series concerns Salmonella typhimurium. As to the kind of experiment: Antibacterial activity against Salmonella Typhimurium ATCC 14028 at < 100 ug/mL by agar dilution method. The series is classed as functional, organism-based. The following applies: Salmonella enterica subsp. enterica serovar Typhimurium. In outline: (§1)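 Agar dilution on 1 mL Mueller-Hinton agar slants. Compounds were serially two-fold diluted in DMSO (final DMSO ≤2%) to give 10–100 µg/mL in the medium. Bacteria were grown on MHA at 35 °C for 24 h, suspended in 0.86% saline at 1.5 × 10^8 cell/mL (0.5 McFarland), and 1 µL was added per slant. Slants were incubated at 35 °C. Drug-free blank included; each assay run three times; MIC recorded.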

The nature of series [1]: Toxicity in Artemia salina assessed as mortality after 24 hrs. The series is classed as organism-based. The note with it: in vivo. Summed up: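 Artemia salina hatched at pH 9.0 (Na2CO3), 25 °C, strong aeration, continuous light (2000 Lux). Phototropic nauplii were collected about 12 h after hatching, and groups of 10 were exposed per well to various compound concentrations for 24 h. Survivors were counted and % deaths calculated.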

Series [2] concerns Staphylococcus saprophyticus. As to the kind of experiment: Antibacterial activity against Staphylococcus saprophyticus ATCC 35552 at < 100 ug/mL by agar dilution method. The series is classed as functional, organism-based. In outline: as §1
In the next series the test system is Escherichia coli. As to the kind of experiment: Antibacterial activity against Escherichia coli ATCC 11775 at < 100 ug/mL by agar dilution method. The series is classed as functional, organism-based. In outline:
as §1

Another series deals with Bacillus cereus. As to the kind of experiment: Antibacterial activity against Bacillus cereus ATCC 14579 at < 100 ug/mL by agar dilution method. The series is classed as functional. Summed up:
as §1

The next series deals with Pseudomonas aeruginosa. In words: Antibacterial activity against Pseudomonas aeruginosa ATCC 27853 at < 100 ug/mL by agar dilution method. The series is classed as functional, organism-based. Summed up: as §1
In the next series the test system is Staphylococcus aureus. In words: Antibacterial activity against Staphylococcus aureus ATCC 6538P at < 100 ug/mL by agar dilution method. The series is classed as functional, organism-based. In outline:
as §1

Another series concerns Proteus mirabilis. In words: Antibacterial activity against Proteus mirabilis ATCC 25933 at < 100 ug/mL by agar dilution method. The series is classed as functional, organism-based. Summed up:
as §1

The test system of another series is Mus musculus. As to the kind of experiment: Antinociceptive activity in Swiss mouse assessed as inhibition of acetic acid-induced writhing at 10 mg/kg, ip administered 30 mins before acetic acid challenge measured after 20 mins relative to control. The note with it: route intraperitoneal. The series is classed as functional. In outline:
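Mice were given 10 mg/kg i.p. in Tween 80/0.9% NaCl (Tween ≤5%) 30 min before i.p. 0.6% acetic acid, at 20–22 °C. Abdominal constrictions plus hind-limb stretching were counted cumulatively over 20 min in individual funnels. Groups of six, randomized and blinded. Inhibition was calculated versus vehicle controls (10 ml/kg i.p.); ANOVA with Dunnett's test.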

The test system of the next series is Enterobacter cloacae. In words: Antibacterial activity against Enterobacter cloacae ATCC 35030 at < 100 ug/mL by agar dilution method. The series is classed as functional, organism-based. In outline:
as §1

The subject of the next series is Bacillus subtilis. In words: Antibacterial activity against Bacillus subtilis ATCC 23858 at < 100 ug/mL by agar dilution method. The series is classed as functional, organism-based. In outline: as §1
Another series has as its system Streptococcus agalactiae. In words: Antibacterial activity against Streptococcus agalactiae ATCC 13813 at < 100 ug/mL by agar dilution method. The series is classed as functional. In outline: as §1

Molecules are shown by their SMILES. Activity calls are given as the source filed them. The rule behind the calls is not given here. Where only a bound is given, the exact number is not on record here.

Consider `Cc1ccc(NC2=C(Cl)C(=O)N(c3c(C)n(C)n(-c4ccccc4)c3=O)C2=O)cc1`, for which the outcome (with Salmonella typhimurium; in [2]; in the series on Escherichia coli; in the series with Bacillus cereus; in the series on Pseudomonas aeruginosa; with Staphylococcus aureus) was inactive. Also, the outcome in the series on Proteus mirabilis, with Enterobacter cloacae, with Bacillus subtilis and in the series with Streptococcus agalactiae was inactive. For the same compound, in series [1], the LC50 at 24 h is over 1000 µg/mL. Moreover, in the series with Mus musculus, the inhibition in vivo at 10 mg/kg stood at 33.6%.

With `Cc1c(N2C(=O)C(Cl)=C(Nc3cccc([N+](=O)[O-])c3)C2=O)c(=O)n(-c2ccccc2)n1C`, the result (with Salmonella typhimurium; in series [2]; in the series with Escherichia coli; in the series on Bacillus cereus; in the series on Pseudomonas aeruginosa; in the series on Staphylococcus aureus) was inactive. Further, the result in the series on Proteus mirabilis, with Enterobacter cloacae, with Bacillus subtilis and with Streptococcus agalactiae was inactive. Besides, the LC50 at 24 h in series [1] was over 1000 µg/mL. The inhibition in vivo at 10 mg/kg in the series with Mus musculus is 29.5%.

As to `Cc1cc(C)cc(NC2=C(Cl)C(=O)N(c3c(C)n(C)n(-c4ccccc4)c3=O)C2=O)c1`, the outcome (in the series with Salmonella typhimurium; in [2]; with Escherichia coli; in the series on Bacillus cereus; with Pseudomonas aeruginosa; in the series with Staphylococcus aureus) was inactive. For the same compound, the outcome in the series on Proteus mirabilis, in the series with Enterobacter cloacae, with Bacillus subtilis and with Streptococcus agalactiae was inactive. Further, the LC50 at 24 h in series [1] is over 1000 µg/mL. Further, the inhibition in vivo at 10 mg/kg in the series with Mus musculus came to 68.4%.

With `COc1cccc(NC2=C(Cl)C(=O)N(c3c(C)n(C)n(-c4ccccc4)c3=O)C2=O)c1`, the result (with Salmonella typhimurium; in series [2]; in the series on Escherichia coli; in the series with Bacillus cereus; in the series with Pseudomonas aeruginosa; with Staphylococcus aureus) was inactive. In addition, the outcome with Proteus mirabilis, with Enterobacter cloacae, in the series with Bacillus subtilis and in the series on Streptococcus agalactiae was inactive. Besides, the LC50 at 24 h in series [1] was over 1000 µg/mL. Moreover, in the series with Mus musculus, the inhibition in vivo at 10 mg/kg came to 56.7%.

Turning to `Cc1c(N2C(=O)C(Cl)=C(c3ccc[nH]3)C2=O)c(=O)n(-c2ccccc2)n1C`, the result (with Salmonella typhimurium; in series [2]; in the series with Escherichia coli; in the series with Bacillus cereus; in the series on Pseudomonas aeruginosa; in the series with Staphylococcus aureus) was inactive. The outcome in the series on Proteus mirabilis, in the series on Enterobacter cloacae, with Bacillus subtilis and in the series on Streptococcus agalactiae was inactive. In addition, the median lethal concentration (LC50) at 24 h in series [1] was over 1000 µg/mL. For the same compound, the inhibition in vivo at 10 mg/kg in the series with Mus musculus turned out to be 23.3%.

For `Cc1c(N2C(=O)C(Cl)=C(N3CCCCC3)C2=O)c(=O)n(-c2ccccc2)n1C`, the result (with Salmonella typhimurium; in series [2]; in the series on Escherichia coli; with Bacillus cereus; in the series on Pseudomonas aeruginosa; in the series with Staphylococcus aureus) was inactive. The outcome in the series on Proteus mirabilis, in the series with Enterobacter cloacae, in the series with Bacillus subtilis and with Streptococcus agalactiae was inactive. Besides, the LC50 at 24 h in series [1] was over 1000 µg/mL. For the same compound, in the series on Mus musculus, the inhibition in vivo at 10 mg/kg stood at 84.6%.
